Test results from ChEMBL document CHEMBL1152544, “Inhibitory effect of beta-diketones and their metal complexes on TNF-alpha induced expression of ICAM-1 on human endothelial cells” (Bioorg Med Chem, 2009).
≈ marks a conversion by molar mass, not a printed value.

Tests used:
[1] = system: HUVEC; experiment: Antiinflammatory activity in HUVEC assessed as inhibition of TNF-alpha-induced cell surface ICAM1 expression at 60 ug/ml preincubated before TNFalpha challenge measured after 16 hrs by ELISA; format: functional; details: Homo sapiens
Summary of the method: (§1)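 Primary umbilical-cord HUVEC in M-199 with 15% FCS were grown confluent on gelatinized plates. They were pretreated with compound in DMSO, then given TNF-α for 16 h. Cells were fixed in 1% glutaraldehyde (30 min, 4 °C) and blocked in 3% defatted milk (3 h, 37 °C). Detection used anti-ICAM-1 mAb overnight at 4 °C, then peroxidase secondary (3 h, 37 °C). Substrate was o-phenylenediamine in citrate pH 4.5, stopped with 2 N H2SO4, read at A490.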

[2] = Cytotoxicity against HUVEC assessed as cell viability at 60 ug/mL after 24 hrs by MTT assay; format: cell-based; details: human, HUVEC cells; read-out: Activity
Summary of the method: (§2)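 Primary HUVEC were exposed for 24 h to compound or vehicle (DMSO alone, 0.25%). Medium was replaced with MTT for the final 4 h. Formazan was then dissolved in DMSO and read at 570 nm. Viability was also checked by trypan blue exclusion.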

[3] = system: HUVEC; experiment: Cytotoxicity against HUVEC assessed as cell viability at 6.25 to 200 ug/mL after 24 hrs by MTT assay; format: cell-based; details: human; summary of the method: as §2
[4] = system: HUVEC; experiment: Antiinflammatory activity in HUVEC assessed as inhibition of TNF-alpha-induced cell surface ICAM1 expression preincubated before TNFalpha challenge measured after 16 hrs by ELISA; format: functional, cell-based; details: Homo sapiens; summary of the method: as §1
[5] = system: HUVEC; experiment: Cytotoxicity against HUVEC after 24 hrs by MTT assay; format: cell-based; details: human
Summary of the method: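 Primary endothelial cells isolated from human umbilical cord, grown in M-199 with 15% fetal calf serum, L-glutamine, penicillin, streptomycin, amphotericin and endothelial-cell growth factor, and used after three passages. Cells exposed to vehicle (DMSO 0.25%) or a range of compound concentrations for 24 h. MTT added for the last 4 h, formazan dissolved in DMSO, absorbance read at 570 nm. Trypan blue exclusion also done.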

[6] = system: HUVEC; experiment: Antiinflammatory activity in HUVEC assessed as inhibition of TNF-alpha-induced cell surface ICAM1 expression at 271.4 uM/ml preincubated before TNFalpha challenge measured after 16 hrs by ELISA; format: functional; details: Homo sapiens; summary of the method: as §1
[7] = system: HUVEC; experiment: Antiinflammatory activity in HUVEC assessed as inhibition of TNF-alpha-induced cell surface ICAM1 expression at 50 uM/ml preincubated before TNFalpha challenge measured after 16 hrs by ELISA; format: functional; details: Homo sapiens

| Structure (SMILES) | inhibition at 60 µg/mL [1] | viability at 24 h, 60 ug/mL [2] | Activity [3] | IC50 [4] | MTD [5] | inhibition at 271.4 µM [6] | inhibition at 50 µM [7] |
| --- | --- | --- | --- | --- | --- | --- | --- |
| CC(=O)C1C(=O)N(c2ccccc2)N=C1c1ccccc1 (stereo not drawn) | 20% | 97.9% |  |  |  |  |  |
| Cc1[nH]n(-c2ccccc2)c(=O)c1C(=O)CC(C)(C)C | 35% | 97.1% |  |  |  |  |  |
| CC1=NN(c2ccccc2)C(=O)C1C(=O)c1ccccc1 (stereo not drawn) | 75% | 95.8% | Non-toxic | 36.3 µg/mL (≈ 130 µM) | 271.4 uM/ml | 62% |  |
| CC1=NN(c2ccccc2)C(=O)C1C(=O)CCC1CCCC1 (stereo not drawn) | 35% | 98.6% |  |  |  |  |  |
| CC1=NN(c2ccccc2)C(=O)C1C(=O)c1ccco1 (stereo not drawn) | 55% | 96.2% |  |  |  |  |  |
| COc1cc(/C=C/C(=O)CC(=O)/C=C/c2ccc(O)c(OC)c2)ccc1O [CURCUMIN] |  |  |  |  | 50 uM/ml |  | 90% |
| CC1=NN(c2ccccc2)C(=O)C1C(=O)C(C)(C)C (stereo not drawn) | 60% | 96.1% |  |  |  |  |  |
